STAT1 act: activators of IFN-gamma induced STAT1 signaling. actives 2.6% (n = 200,000). activation (% of control), % at 5.5 µM. NIH 3T3 STAT1-luciferase reporter, luminescence; 100% = IFN-gamma alone, no compound;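 active means activation above the screen-wide mean activation plus 3 SD, cut at about 130% in these data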
NF-kB neuron act: NF-kB expression increase, human neuronal cells; actives 1.6% (n = 190,000); fold change at 12.5 µM; NF-kB reporter expression; stronger effect = higher value; in the data active means fold change above about 3.3
STAT3 act: STAT3 signaling activation; activation (% of control), % at 5.6 µM; U3A cells, IL-6 STAT3-luciferase reporter, luminescence; 100% = signal with IL-6 EC80 alone; actives 0.91% (n = 190,000);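 active means activation above the screen-wide mean of compound activation plus 3 SD, cut at about 130% in these data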
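Material: human STAT1-deficient U3A cells with stable STAT3-luciferase reporter / Probe or stimulus: IL-6 stimulus at 33 ng/mL final / Schedule: 1 h compound pre-exposure, 6 h IL-6 stimulation, 37 °C / Technique: luminescence / Read-out basis: percent of IL-6-only median luminescence / Control set: IL-6-only high control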
APP 5'UTR act: APP 5'UTR luciferase reporter activation; AID 1276; actives 1% (n = 190,000); activation, % at 2 µM; SH-SY5Y APP 5'UTR luciferase reporter, luminescence; zero percent = DMSO vehicle wells;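 active means activation above a set limit, based on mean plus 3 SD of controls, cut at about 140% in these data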
STAT3 inh-1: STAT3 signaling inhibition | actives 0.89% (n = 190,000) | U3A cells, IL-6 STAT3-luciferase reporter, luminescence; host cell line lacks STAT1 | inhibition, % at 5.5 µM;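 active means inhibition above the mean inhibition across all screened compounds plus 3 SD, cut at about 44% in these data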
STAT1 blocker: reduces IFN-gamma driven STAT1 reporter signal; NIH 3T3 STAT1-luciferase reporter, luminescence; inhibition, % at 5.5 µM; actives 0.35% (n = 200,000);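 active means inhibition above a set limit, the mean inhibition across all tested compounds plus 3 SD, cut at about 34% in these data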
STAT3 inh-2: confirmation of STAT3 signaling inhibitors. inhibition, % at 5.7 µM. actives 45% (n = 1,200). U3A cells, IL-6 STAT3 luciferase reporter, luminescence; cell line lacks STAT1. shares compounds with STAT3 inh-1;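 active means inhibition above the hit cutoff computed for the primary STAT3 screen, cut at about 44% in these data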
NFkB inh STAT3ct: inhibits NF-kappaB, counter-screen to STAT3 inhibitors; shares compounds with STAT3 inh-1; HEK293T NF-kB luciferase reporter, TNF-alpha induced; inhibition, % at 5.7 µM; actives 36% (n = 1,200);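 active means inhibition above the mean of solvent-only control wells plus 3 SD, cutoff set per campaign, cut at about 13% in these data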
STAT1 inh STAT3c: STAT1 inhibition in STAT3 inhibitor counter-screen | shares compounds with STAT3 inh-1 | NIH 3T3 STAT1-luciferase reporter, IFN-gamma induced, luminescence | inhibition, % at 5.7 µM | actives 27% (n = 1,200) | AID 1317;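 active means inhibition above the mean plus 3 SD of solvent-only control wells, limit set per screening run, cut at about 16% in these data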
Hits are given with their value. An excerpt weighted towards active compounds, which were near 4.9% of everything screened.

Results for CCSC(=Nc1ccccc1)Nc1ccccc1 ?
STAT1 act: inactive; NF-kB neuron act: inactive; STAT3 act: inactive; APP 5'UTR act: inactive; STAT3 inh-1: inactive; STAT1 blocker: inactive

Results for O=C(Nc1cccc(Br)c1)c1ccc(Cl)c(S(=O)(=O)N2CCOCC2)c1 ?
STAT1 act: inactive; NF-kB neuron act: inactive; STAT3 act: inactive; APP 5'UTR act: inactive; STAT3 inh-1: 73; STAT1 blocker: inactive; STAT3 inh-2: 66; NFkB inh STAT3ct: 15; STAT1 inh STAT3c: inactive

How did CCN(CC(=O)Nc1ccc(OC)c(Cl)c1)CC(=O)NC(C)C do in these assays?
STAT1 act: inactive; NF-kB neuron act: inactive; STAT3 act: inactive; APP 5'UTR act: inactive; STAT3 inh-1: inactive; STAT1 blocker: inactive

What do the screens show for `CN(c1ccc(C(=O)Nc2ccc(S(=O)(=O)N3CCCC3)cc2)cc1)S(C)(=O)=O`?
STAT1 act: inactive; NF-kB neuron act: inactive; STAT3 act: inactive; APP 5'UTR act: inactive; STAT3 inh-1: 58; STAT1 blocker: inactive; STAT3 inh-2: inactive; NFkB inh STAT3ct: inactive; STAT1 inh STAT3c: inactive

Results for COCCn1c(C)cc(/C=C2/NC(=O)N(c3ccc(Cl)cc3)C2=O)c1C ?
STAT1 act: inactive; NF-kB neuron act: inactive; STAT3 act: inactive; APP 5'UTR act: inactive; STAT3 inh-1: inactive; STAT1 blocker: inactive

Results for O=C(Nc1ccccc1)Nc1ccc(C(=O)N2CCCC2)cc1 ?
STAT1 act: inactive; NF-kB neuron act: inactive; STAT3 act: inactive; APP 5'UTR act: 186; STAT3 inh-1: 45; STAT1 blocker: inactive; STAT3 inh-2: inactive; NFkB inh STAT3ct: inactive; STAT1 inh STAT3c: inactive

How did COc1ccc(NC(=O)C(C)N2c3cccc4cccc(c34)S2(=O)=O)cc1OC (configuration not stated) do in these assays?
STAT1 act: inactive; NF-kB neuron act: inactive; STAT3 act: inactive; APP 5'UTR act: inactive; STAT3 inh-1: 46; STAT1 blocker: inactive; STAT3 inh-2: inactive; NFkB inh STAT3ct: inactive; STAT1 inh STAT3c: 22

What do the screens show for `CC(C)OCCCNC(=S)Nc1ccc(S(N)(=O)=O)cc1`?
STAT1 act: inactive; NF-kB neuron act: inactive; STAT3 act: inactive; APP 5'UTR act: inactive; STAT3 inh-1: inactive; STAT1 blocker: inactive

What do the screens show for `Cc1ccc(CN2CCN(Cc3cnc(N4CCOCC4)s3)CC2CCO)o1` (configuration not stated)?
STAT1 act: inactive; NF-kB neuron act: inactive; STAT3 act: inactive; APP 5'UTR act: inactive; STAT3 inh-1: inactive; STAT1 blocker: inactive

Results for O=C1c2cccc3cccc(c23)C(=O)N1CC1CCN(S(=O)(=O)c2ccc(F)cc2)CC1 ?
STAT1 act: inactive; NF-kB neuron act: inactive; STAT3 act: inactive; APP 5'UTR act: inactive; STAT3 inh-1: inactive; STAT1 blocker: inactive

What do the screens show for `CCOC(=O)N1CCN(C(=O)C2CCCN(Cc3nc(-c4ccc(Cl)cc4)oc3C)C2)CC1` (configuration not stated)?
STAT1 act: inactive; NF-kB neuron act: inactive; STAT3 act: inactive; APP 5'UTR act: inactive; STAT3 inh-1: 74.4; STAT1 blocker: inactive; STAT3 inh-2: 60.1; NFkB inh STAT3ct: 22.7; STAT1 inh STAT3c: inactive

How did O=C(N/N=C/c1ccccc1Cl)c1n[nH]c2c1CCCC2 do in these assays?
STAT1 act: inactive; NF-kB neuron act: inactive; STAT3 act: inactive; APP 5'UTR act: inactive; STAT3 inh-1: 67.8; STAT1 blocker: inactive; STAT3 inh-2: 73.0; NFkB inh STAT3ct: 56.4; STAT1 inh STAT3c: 22.9

What do the screens show for `Cc1cc2ncc(-c3ncc(C(F)(F)F)cc3Cl)cn2n1`?
STAT1 act: inactive; NF-kB neuron act: inactive; STAT3 act: inactive; APP 5'UTR act: 138; STAT3 inh-1: 64; STAT1 blocker: inactive; STAT3 inh-2: inactive; NFkB inh STAT3ct: inactive; STAT1 inh STAT3c: inactive

Results for Cc1ccc(S(=O)(=O)C(C#N)c2nc3ccccc3nc2N2CCN(C)CC2)cc1 (configuration not stated) ?
STAT1 act: inactive; NF-kB neuron act: inactive; STAT3 act: inactive; APP 5'UTR act: inactive; STAT3 inh-1: 44; STAT1 blocker: inactive; STAT3 inh-2: 59; NFkB inh STAT3ct: 19; STAT1 inh STAT3c: inactive

Assay outcomes as filed in PubChem.
